Activity calls are given as the source filed them. The calls are words filed in the database; no cut-off is given here.

The first assay concerns BXPC-3. Briefly: Cytotoxicity against human BxPC3 cells by MTT assay. The format is functional, cell-based.
Take `CCCCCCCCCCCCc1ccc(S(=O)(=O)Nc2ccccc2)cc1`: the midpoint of inhibition, the IC50, lay at 38 µM. On to `CC(=O)Nc1ccc(S(=O)(=O)Nc2nnc(C)s2)cc1`, for which the IC50 was above 300 µM. For `CC(=O)Nc1ccc(S(=O)(=O)Nc2nnc(S(N)(=O)=O)s2)cc1`, the IC50 is above 300 µM. The compound `CC(C)(C)c1nnc(NS(=O)(=O)c2ccc(N)cc2)s1` [GLYBUTHIAZOL] showed an IC50 above 300 µM.

With `CCCCCCCCCC(=O)Nc1ccc(S(=O)(=O)Nc2nnc(C(=O)OCC)s2)cc1`, 117 µM corresponded to half-maximal inhibition (IC50).

For the compound `Cc1nnc(NS(=O)(=O)c2ccc(N)cc2)s1` [SULFAMETHIZOLE], the IC50 was above 300 µM. `CCCCCCCCCCCCc1ccccc1S(=O)(=O)Nc1nncs1` came in with an IC50 of 74 µM. Regarding `CCCCCCCCCC(=O)Nc1ccc(S(=O)(=O)Nc2nnc(CO)s2)cc1`, the IC50 was 189 µM. The compound `CCCCCCCCCC(=O)Nc1ccc(S(=O)(=O)Nc2nnc(CC(=O)OCC)s2)cc1` came in with an IC50 of 170 µM. In turn, `CC(=O)Nc1ccc(S(=O)(=O)Nc2nnc(CC(=O)O)s2)cc1` showed an IC50 above 300 µM. Compound `CCCCCCCCCC(=O)Nc1ccc(S(=O)(=O)Nc2nnc(C)s2)cc1` gave an IC50 of 149 µM. The same measure, in the same setting: with `CC(=O)Nc1ccc(S(=O)(=O)Nc2nnc(C(C)(C)C)s2)cc1` the figure was above 300 µM; with `CCCCCCc1ccc(S(=O)(=O)Nc2nncs2)cc1`, 266 µM; with `Nc1ccc(S(=O)(=O)Nc2nnc(S(N)(=O)=O)s2)cc1`, above 300 µM. Same read-out and setting: with `CCCCCCCCCCCCc1cccc(S(=O)(=O)Nc2nncs2)c1` the figure was 71 µM; with `CCCCc1ccc(S(=O)(=O)Nc2nncs2)cc1`, above 300 µM; with `O=S(=O)(Nc1nncs1)c1ccc(-c2ccccc2)cc1`, above 300 µM. `COCCOCCOCC(=O)Nc1ccc(S(=O)(=O)Nc2nncs2)cc1` had an IC50 above 300 µM. Turning to `CCCCCCCCCC(=O)Nc1ccc(S(=O)(=O)Nc2nnc(S(N)(=O)=O)s2)cc1`, the IC50 was above 300 µM. `Nc1ccc(S(=O)(=O)Nc2nnc(CO)s2)cc1` displayed an IC50 above 300 µM. With `CCOC(=O)Cc1nnc(NS(=O)(=O)c2ccc(NC(C)=O)cc2)s1`, half-maximal inhibition (IC50) was put at 176 µM.

The compound `Nc1ccc(S(=O)(=O)Nc2nnc(CC(=O)O)s2)cc1` showed an IC50 above 300 µM.

`CCCCCCCCCC(=O)Nc1ccc(S(=O)(=O)Nc2nnc(CC)s2)cc1` registered an IC50 of 146 µM. Still for that read-out and setting: with `CC(=O)Nc1ccc(S(=O)(=O)Nc2nncs2)cc1` the figure was above 300 µM; with `CCCCCCCCCCCCc1ccc(S(=O)(=O)Nc2nnc(C)s2)cc1`, 51 µM. Still for that read-out and setting: with `CCCCCCCCCC(=O)Nc1ccc(S(=O)(=O)Nc2nncs2)cc1` the figure was 180 µM. `CCCCCCCCCCCCc1ccc(S(=O)(=O)Nc2nnc(CC(=O)O)s2)cc1` registered an IC50 of 117 µM. Turning to `CCCCCCCCCC(=O)Nc1ccc(S(=O)(=O)Nc2nnc(CC(=O)O)s2)cc1`, the IC50 was above 300 µM.

Turning to `CCOC(=O)c1nnc(NS(=O)(=O)c2ccc(NC(C)=O)cc2)s1`, the IC50 is above 300 µM. As for `CC(=O)Nc1ccc(S(=O)(=O)Nc2nnc(CO)s2)cc1`, the IC50 was above 300 µM. `CCCCCCCCCC(=O)Nc1ccc(S(=O)(=O)Nc2nnc(C(C)(C)C)s2)cc1` displayed an IC50 above 300 µM. With `CCc1nnc(NS(=O)(=O)c2ccc(N)cc2)s1` [SULFAETHIDOLE], the IC50 was above 300 µM.

In turn, `CCc1nnc(NS(=O)(=O)c2ccc(NC(C)=O)cc2)s1` had an IC50 above 300 µM. In turn, `Nc1ccc(S(=O)(=O)Nc2nncs2)cc1` yielded an IC50 above 300 µM. `O=S(=O)(Nc1nnc(CO)s1)c1ccc(-c2ccccc2)cc1` showed a concentration for half-maximal inhibition (IC50) above 300 µM.

The next assay relates to BXPC-3. Nature of the assay: Inhibition of AKT phosphorylation at serine 473 residue in human BxPC3 cells at 10 uM after 4 hrs by ELISA. The format is cell-based. Put shortly:
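BxPC3 cells kept in DMEM with 10% heat-inactivated FBS and 4.5 g/L glucose under 5% CO2, mycoplasma-free. Compound made fresh as a 10 mM DMSO stock and dosed at 10 μM final into the medium for 4 h. Equal amounts of lysate run on an MSD pSer473-AKT/total AKT plate; read-out is the pAKT/AKT ratio.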
With `CCCCCCCCCCCCc1ccc(S(=O)(=O)Nc2ccccc2)cc1`, the inhibition entry is “inactive”. Turning to `CCCCCCCCCCCCc1ccccc1S(=O)(=O)Nc1nncs1`, the inhibition result is “inactive”. Still for that read-out and setting: with `CCCCCCCCCCCCc1cccc(S(=O)(=O)Nc2nncs2)c1` the entry was “inactive”.

The values are drawn from ChEMBL document CHEMBL1681784, “Development of sulfonamide AKT PH domain inhibitors” (Bioorg Med Chem, 2011).
